# Assay outcomes as filed in PubChem.
# TRPC4 agonist = opens the mouse TRPC4 cation channel; Q9QUQ5; HEK293 TRPC4beta/mu-opioid, Fluo4 calcium fluorescence; active compounds read high; B-score at 10 µM; 0.49% of 310,000 active;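 active = B-score above 5 SD of library B-scores, and initial fluorescence ratio not above library mean plus 5 SD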;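 note: positive B-score marks a calcium rise read as TRPC4 activation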
#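 System – HEK293 cells stably co-expressing mouse TRPC4beta and mu-opioid receptor · Signal – Fluo4 calcium-sensitive dye fluorescence, kinetic, 1 Hz baseline · Benchmarks – buffer (low) and maximal DAMGO (high) · Read-out – B score of integrated fluorescence ratio per well · Incubation – dye loading 45 min room temperature, 110 s kinetic read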
# TRPC4 PAM = allosteric potentiators of mouse TRPC4 channel; Q9QUQ5; 0.42% of 310,000 active; HEK293 TRPC4beta/mu-opioid, DAMGO EC20, Fluo-4 Ca2+ flux; active compounds read high; B-score at 10 µM; AID 2227;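 active = B-score of calcium response area above 5 SD of library B-scores, with initial fluorescence ratio within 5 SD of library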;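 note: B-score of integrated fluorescence ratio over time as area under calcium response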
# TRPC4 block = blocks the mouse TRPC4 cation channel | Q9QUQ5 | HEK293 TRPC4beta/mu-opioid, DAMGO-evoked Fluo4 calcium flux; active compounds read low | B-score at 10 µM | 0.39% of 300,000 active;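 active = B-score over 3 SD under the library average, no early fluorescence shift, positive overall ratio signal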
#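 Assay system: HEK293 cells with stable TRPC4beta plus mu-opioid receptor expression. Dosing: single dose. Measured by: Fluo4 Ca2+ flux fluorescence. Also added: DAMGO in two steps, submaximal then maximal. Read-out: B score from integrated Fluo4 fluorescence ratio.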
# TRPC6 act = activators of mouse TRPC6 channel; HEK293-TRPC6 membrane potential dye fluorescence; active compounds read high; B-score at 10 µM; 0.13% of 310,000 active; AID 2550;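 active = B-score of the integrated fluorescence ratio above library mean plus 3 SD, and starting fluorescence ratio within library mean plus 5 SD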;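 note: higher score means more depolarization so channel activation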
# TRPC6 inhibitor = blocks the mouse TRPC6 cation channel; Q61143; HEK293-TRPC6, membrane potential dye, ACh-evoked depolarization; active compounds read low; B-score at 10 µM; 1.1% of 310,000 active;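 active = B-score under library mean minus 3 SD, initial fluorescence not abnormally high, positive integrated signal ratio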;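 note: B-score derived from integrated fluorescence ratio over the kinetic read; more negative B-score means stronger inhibition of depolarization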
# * hit, by the source's call; i = inactive. Only some compounds are listed: those with a hit (about 2.3% of all), similar ones and a draw of the others.
SMILES,TRPC4 agonist,TRPC4 PAM,TRPC4 block,TRPC6 act,TRPC6 inhibitor
COc1cccc(/C=C/C(=O)NNC(=O)CCN2CCN(Cc3ccccc3)CC2)c1,48*,12*,i,i,i
CC(=O)c1cccc(OCC(O)CNCCc2ccc(Cl)cc2)c1 (stereo not drawn),i,10*,i,i,i
NC1=NC2=C(CCCC2)C2(CCCCC2)S1,i,i,-6*,i,i
CCNc1nc(CSc2ccccc2)nc2sc(C)c(C)c12,i,i,i,i,i
O=C(CC1SC(=O)NC1=O)Nc1ccc(Cl)cc1 (stereo not drawn),45*,i,i,i,i
CCOc1ccc(N/C(N)=N/c2nc(C)cc(C)n2)cc1,i,i,i,i,i
O=C1COc2ccc(S(=O)(=O)N3CCC(C(=O)NCc4ccccc4)CC3)cc2N1,i,i,i,i,i
COc1ccc(-c2nn(-c3ccccc3)cc2CNCc2cccnc2)c(F)c1,103*,i,i,i,i
Oc1ccccc1-c1nc(NCc2ccco2)c2ccccc2n1,i,i,i,i,i
Cn1c(N2CCC(C(N)=O)CC2)nc2c1c(=O)n(Cc1ccc(Br)cc1)c(=O)n2C,i,15*,i,i,i
NNc1nc2c(-c3cccc(C(F)(F)F)c3)nnn2c2ccccc12,i,i,i,i,i
CCN1CCCC1CNC(=O)c1cc2c(-c3cccc(OC)c3)nn(C)c2s1 (stereo not drawn),i,i,i,i,i
O=C(COc1coc(CN2CCN(c3ccccc3)CC2)cc1=O)Nc1ccc(F)cc1,i,i,i,i,i
CCOc1ccc(-n2c(SCC(=O)O)nc3sc4c(c3c2=O)CCCC4)cc1,i,16*,i,i,i
O=S(=O)(c1ccc(Cl)cc1Br)N1CCCCC1,i,17*,i,i,i
CCOc1cccc(OCCCNCCCOC)c1,i,11*,i,i,i
CCc1ccc(C(=O)NNC(=O)CCN2CCN(Cc3ccccc3)CC2)cc1,i,12*,i,i,i
CC(C)OCCCN1CN(S(=O)(=O)c2cccs2)c2nc3ccccc3nc21,i,i,i,i,i
O=c1cc(N2CCCCC2)c(-c2ccccc2)nn1Cc1ccccc1Cl,i,14*,i,i,i
O=C1c2ccccc2C2(c3ccccc3)N1CCN2C(=O)C(Cl)(Cl)Cl (stereo not drawn),i,i,i,i,i
Cc1cc(N2CCCN(C)CC2)nc2cc(Cl)ccc12,i,13*,i,i,i
CCCCn1c(N)nc2ccccc21,i,i,i,i,i
COc1ccc(C(CNC(=O)C(Cc2ccccc2)NC(N)=O)N(C)C)cc1 (stereo not drawn),112*,i,i,i,i
O=C(c1ccco1)N1CCN(c2ccc([N+](=O)[O-])cc2Cl)CC1,i,i,i,i,i
CC(OC(=O)Cn1cnc2c1c(=O)n(C)c(=O)n2C)C(=O)Nc1ccc(Cl)cc1 (stereo not drawn),i,i,-8*,i,i
SMILES,TRPC4 agonist,TRPC4 PAM,TRPC4 block,TRPC6 act,TRPC6 inhibitor
Cc1nc2c(C)cccc2c2c1CCS2,i,i,i,i,i
Cc1oc2c(c1C(=O)c1ccccc1)C(=O)C(=O)c1ccccc1-2,i,i,-6*,i,i
O=C(NNC(=O)c1cc(Cl)ccc1O)c1cccc(S(=O)(=O)N2CCOCC2)c1,i,i,i,i,i
CCCCS(=O)(=O)N1CCCC(C(=O)NCC2CCCO2)C1 (stereo not drawn),85*,i,i,i,i
Cc1cccc(C(=O)N2CCC(=O)N(C(COCc3cccc(Cl)c3)Cc3ccccc3)CC2)c1 (stereo not drawn),45*,i,i,i,i
COC(=O)c1cc(OC)c(OC)cc1NC(=S)NC(=O)c1ccco1,i,i,i,i,i
C/C(=N\Nc1nc(C)cc(C)n1)c1ccc(N2CCOCC2)cc1,i,i,i,i,i
Cc1cc(Nc2ncc(Cl)cc2Cl)n(-c2ccccc2C)n1,i,i,-7*,i,i
CCCc1ccc(OCc2ccc(C(=O)N3CCSCC3)o2)cc1,i,20*,i,i,i
Cc1nc(NCCc2cnc[nH]2)c2oc3ccccc3c2n1,82*,i,i,i,i
Cc1[nH]n2c(=O)cc(-c3ccc([N+](=O)[O-])cc3)nc2c1-c1ccccc1,i,i,-5*,i,i
O=C(Nc1nc2ccccc2[nH]1)c1cccs1,i,i,i,i,i
CNC(=S)N1CCN(C(c2ccccc2)c2ccccc2)CC1,50*,i,-6*,i,i
C/C(=N\NC(=S)Nc1ccccc1C)c1ccc(O)cc1,i,i,i,i,i
O=C(NC1CCCC1)c1cc2ccccc2o1,i,20*,i,i,i
COc1cccc(CNC(=O)CCC2CCCN(C/C=C/c3ccccc3OC)C2)c1 (stereo not drawn),73*,i,i,i,i
CCCNc1cc(=S)nc(N)[nH]1,i,i,i,i,i
Cc1cccc(-c2nnc(SCc3nc4ccccc4[nH]3)n2Cc2ccco2)c1,i,i,-7*,i,i
CC(=O)N1CCC2(CC1)C/C(=N\NC(=S)Nc1ccc(C)cc1)c1cc(O)ccc1O2,i,i,i,i,i
CC(C)[C@H](Nc1ccc(C(F)(F)F)cc1[N+](=O)[O-])C(=O)O,i,i,i,i,i
Cn1c(N)c(C(=O)COC(=O)CNS(=O)(=O)c2cccc(Cl)c2)c(=O)n(C)c1=O,i,i,i,i,i
CC1(C)CC(=O)C(C(C2=C(O)CC(C)(C)CC2=O)c2ccc(Cl)c([N+](=O)[O-])c2)C(=O)C1 (stereo not drawn),46*,i,i,i,i
O=C(NCCc1nc2ccc(Cl)cc2[nH]1)C1CCC(=O)N(Cc2cccc(F)c2)C1 (stereo not drawn),i,i,i,i,i
CCC1CCCCN1S(=O)(=O)c1ccc(C(=O)Nc2nnc(-c3ccccc3Cl)o2)cc1 (stereo not drawn),65*,i,i,i,i
